Data taken from paper PMC5590686 (Drug Design, Development and Therapy, 2017).

Experiments:
P-gp = assay: Rho 123 efflux/accumulation by flow cytometry; type: cell-based, rat; details: puerarin 50, peoniflorin 20, menthol 25 μg/mL
[1] = system: TJ proteins ZO-1, claudin-1, F-actin; assay: Immunofluorescence of TJ proteins in RNECs; type: cell-based, rat; details: 3 h; puerarin 50, peoniflorin 20, menthol 25 μg/mL
Procedure, shortened: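 Monolayers grown on PET Transwell membranes (5×10^5 cells/cm2) were exposed to compound media for 3 h at 37°C. They were fixed in cold 4% paraformaldehyde for 30 min and blocked 1 h in goat serum. Anti-ZO-1 or anti-claudin-1 (1:100) was applied overnight at 4°C, then TRITC/FITC secondaries; F-actin was stained with phalloidin (1:150, 30 min, RT), with DAPI counterstain. Fluorescence/confocal imaging used identical settings; AOD = IntDen/Area, expressed as percentage.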

Calu-3 cells = details: Calu-3 monolayer, cited from earlier work
[2] = Bidirectional transport of puerarin across RNEC monolayers; type: in vitro ADME; details: Sprague Dawley, rat
Procedure, shortened: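 RNECs from a male Sprague Dawley rat nasal epithelium, passage 2–3, were seeded at 5×10^5 cells/cm2 on collagen-coated 0.4-μm PET Transwell membranes and grown 3 days at air interface until TEER >500 Ω·cm2. Monolayers were HBSS-washed and equilibrated 30 min at 37°C. Drug was dosed apical or basolateral with shaking at 37°C, receiver sampled 30–180 min, and quantified by C18 HPLC-UV at 250 nm. Papp = regression dQ/dt over donor C and area; ER calculated from both directions.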

[3] = rats, cited from earlier work

| Papp A→B at 180 min [2] [×10⁻⁶ cm/s] | Papp B→A at 180 min [2] [×10⁻⁶ cm/s] | Papp at 180 min [2] [×10⁻⁶ cm/s] | efflux ratio at 180 min [2] | SMILES | effect on P-gp function (Rho 123 retention) (P-gp) | immunostaining / AOD of ZO-1, claudin-1 and F-actin versus control [1] | effect of coadministration on Papp of puerarin (Calu-3 cells) | Papp of puerarin bidirectional transport (Calu-3 cells; both directions) [×10⁻⁶ cm/s] | efflux ratio (ER) (Calu-3 cells) | ability of puerarin to target the brain via intranasal administration ([3]; intranasal versus injection and oral) | bioavailability of puerarin following intranasal administration ([3]; intranasal versus oral, plasma and brain by HPLC) |
| --- | --- | --- | --- | --- | --- | --- | --- | --- | --- | --- | --- |
| – | – | – | – | CC1CCC(C(C)C)C(O)C1 (centres unmarked) [menthol] | inhibited the function of P-gp | weaker than that of the control group | significantly (P<0.05) improved | – | – | – | – |
| – | – | – | – | C[C@@]12C[C@@]3(O)O[C@@H](O1)[C@]1(COC(=O)c4ccccc4)[C@H]3C[C@@]12O[C@@H]1O[C@H](CO)[C@@H](O)[C@H](O)[C@H]1O [peoniflorin] | inhibited the function of P-gp | – | remained unaltered | – | – | – | – |
| 1.27 to 1.31 | 1.35 to 1.41 | < 1.5 | < 2 | O=c1c(-c2ccc(O)cc2)coc2c([C@@H]3O[C@H](CO)[C@@H](O)[C@H](O)[C@H]3O)c(O)ccc12 [puerarin, Puerarin] | inhibited the function of P-gp | – | – | < 1.5 | < 1.5 | higher than that with injection and oral administration | significantly higher than that of oral administration |
